The nature of data set [1]: Tmax in mouse prostate at 23 umol/kg, ip administered as bolus by LC-MS analysis. The class given is ADME, organism-based, Prostate gland. A digest of the protocol:
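Adult male mice (25 ± 5 g) given a single i.p. bolus of 23 µmol/kg, dosing solution 1.36 mM in 10% (v/v) DMSO, 20% (w/v) hydroxypropyl-β-cyclodextrin, 0.9% NaCl in water. Decapitation at time points 10–480 min; plasma, brain, liver, prostate, kidney, heart collected. Acetonitrile precipitation with repaglinide internal standard, LC-MS (ESI positive). tmax and t½β taken from concentration-time data; mean ± SEM, n=3.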

The nature of data set [2]: Terminal half life in mouse liver at 23 umol/kg, ip administered as bolus by LC-MS analysis. The data set is classed as ADME, organism-based. The conditions noted are these: read-out: beta t1/2. A digest of the protocol: (§1)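 Male adult mice (25 ± 5 g) given a single i.p. bolus at 23 µmol/kg. The dosing solution was 1.36 mM in 10% (v/v) DMSO, 20% (w/v) hydroxypropyl-β-cyclodextrin and 0.9% NaCl. Animals were decapitated at seven time points from 10 to 480 min. Plasma and tissues were acetonitrile-precipitated with repaglinide internal standard and analysed by LC-MS. Parameters were derived from concentration–time data, mean ± SEM (n=3).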

Data set [3] addresses T1, Large neutral amino acids transporter small subunit 1 (Homo sapiens, UniProt Q01650). As to the kind of experiment: Inhibition of LAT1 in human MCF7 cells assessed as potentiation of bestatin-induced antiproliferative activity by measuring reduction in cell viability at 100 uM measured after 72 hrs by resazurin dye-based fluorimetric analysis. A digest of the protocol: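 MCF-7 cells seeded 2 × 10^4/well on collagen-coated plates, treated one day later in growth medium with inhibitor (25 or 100 µM) plus bestatin or cisplatin (100 µM) for up to 3 days. Viability read daily by resazurin fluorescence (ex 560/em 590 nm). Viability is treated relative to untreated control. Mean ± SD, n=3.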

Data set [4] addresses T1, Large neutral amino acids transporter small subunit 1. As to the kind of experiment: Competitive binding to LAT1 in human MCF7 cells at 100 uM after 30 mins in presence of OATP 1A2/2B1 inhibitor naringin by HPLC analysis. The data set is classed as cell-based. The gist of the method: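 MCF-7 cells incubated 30 min at 37 °C in HBSS (pH 7.4) holding 100 µM test compound plus 500 µM competitor. Cells washed three times with ice-cold HBSS and lysed in 0.1 M NaOH. Cell-associated compound measured by HPLC against a lysate-spiked standard curve and normalised to protein. Mean ± SD, n=3.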

The nature of data set [5]: AUC (0 to 480 min) in mouse heart at 23 umol/kg, ip administered as bolus by LC-MS analysis. The arrangement: dose 23 umol/kg, time < 8 hr, route intraperitoneal. The conditions noted are these: in vivo, 8 h. The data set is classed as ADME, organism-based. A digest of the protocol: as §1

Activity calls are given as the source filed them. No cut-off for these calls is given here.

T1 sequence (Q01650 whole entry): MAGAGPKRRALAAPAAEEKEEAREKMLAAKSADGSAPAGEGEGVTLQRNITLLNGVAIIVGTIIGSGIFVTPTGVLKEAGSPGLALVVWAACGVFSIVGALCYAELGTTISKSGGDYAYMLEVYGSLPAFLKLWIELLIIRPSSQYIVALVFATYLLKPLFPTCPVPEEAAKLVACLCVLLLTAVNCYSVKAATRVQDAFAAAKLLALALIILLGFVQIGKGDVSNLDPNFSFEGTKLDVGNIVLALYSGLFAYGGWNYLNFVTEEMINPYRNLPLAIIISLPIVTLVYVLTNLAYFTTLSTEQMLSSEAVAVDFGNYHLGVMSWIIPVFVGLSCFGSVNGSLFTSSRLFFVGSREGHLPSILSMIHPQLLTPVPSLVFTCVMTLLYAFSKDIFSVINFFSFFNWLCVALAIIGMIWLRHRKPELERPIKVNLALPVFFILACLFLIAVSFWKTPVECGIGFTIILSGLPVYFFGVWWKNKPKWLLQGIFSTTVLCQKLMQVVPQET

The term Tmax denotes the time at which the peak concentration occurs. On to `CNC(=O)COc1ccc(-c2c(C#N)c(NC(=O)c3cccc(C[C@H](N)C(=O)O)c3)n3c(nc4ccccc43)c2C#N)cc1`, for which the time to peak (Tmax) in data set [1] is 30 min. Moreover, in data set [2], the half-life stood at 52.8 min. For the same molecule, the Activity in data set [3] was determined as 68.6%. Further, in data set [4], the outcome was Active. Besides, in data set [5], the AUC turned out to be 249 nmol/g/min.

The values are drawn from ChEMBL document CHEMBL4425108, “A Selective and Slowly Reversible Inhibitor of l-Type Amino Acid Transporter 1 (LAT1) Potentiates Antiproliferative Drug Efficacy in Cancer Cells” (J Med Chem, 2016).
